pIC50: −log10 of the molar value. ≈ marks a conversion by molar mass, not a printed value. Calls of active or inactive are those of the source. The calls are words filed in the database; no cut-off is given here.
Experiments:
[1] = Selectivity index, ratio of cytotoxicity against rat H9C2 cells to IC50 for antitrypanosomal activity against Trypanosoma cruzi infected in rat H9C2 cells; format: toxicity, cell-based; conditions: read-out: Selectivity Index
[2] = Selectivity index, ratio of cytotoxicity against human HEK293 cells to IC50 for antitrypanosomal activity against bloodstream form of Trypanosoma brucei brucei Lister 427; format: toxicity, cell-based; conditions: read-out: Selectivity Index
Summary of the method: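 Ratio of HEK293 cytotoxicity to the IC50 against free, non-intracellular T. b. brucei parasites. IC50 values are the average of two independent experiments.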

[3] = test system: Trypanosoma brucei brucei; test: Antitrypanosomal activity against bloodstream form of Trypanosoma brucei brucei Lister 427; format: functional, organism-based
Trypanosoma cruzi [4] = test: Antitrypanosomal activity against Trypanosoma cruzi infected in rat H9C2 cells by DRAQ5 DNA dye based imaging analysis; format: functional, organism-based
Summary of the method: (§1)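 IC50 values are the mean of two independent experiments. The T. b. brucei assay uses free parasites. The T. cruzi assay uses intracellular parasites in H9c2 host cells.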

[5] = test system: Trypanosoma brucei brucei; test: Antitrypanosomal activity against Trypanosoma brucei brucei BS427 after 48 hrs by resazurin dye based fluorescence assay; format: functional, organism-based; conditions: for pIC50: Trypanosoma brucei, BS427, 48 h, read-out: IC50; summary of the method: as §1
Plasmodium falciparum = test: Antiplasmodial activity against erythrocytic stage of Plasmodium falciparum after 48 hrs by [3H]-hypoxanthine incorporation assay; format: functional, organism-based
Leishmania donovani = test: AntiLeishmanial activity against amastigote form of Leishmania donovani MHOM/ET/67/L82 after 72 hrs by Alamar blue dye based fluorometric analysis; format: functional, organism-based
[6] = test system: Trypanosoma brucei rhodesiense; test: Antitrypanosomal activity against blood stream form of Trypanosoma brucei rhodesiense STIB900 after 72 hrs by Alamar blue based fluorometric assay; format: functional, organism-based
Trypanosoma cruzi [7] = test: Antitrypanosomal activity against Trypanosoma cruzi Tulahuen C2C4 trypomastigotes infected in rat L6 cells after 96 hrs by photometric analysis; format: functional, organism-based
[8] = Selectivity index, ratio of IC50 for human HEK293 cells incubated for 69 hrs by resazurin dye based fluorescence analysis to IC50 for antitrypanosomal activity against Trypanosoma brucei brucei BS427; format: toxicity; conditions: read-out: Ratio IC50
[9] = Metabolic stability in human liver microsomes; format: ADME, Microsome
Trypanosoma cruzi [10] = test: Trypanosomacidal activity against Trypanosoma cruzi strain Y trypomastigotes assessed as reduction in number of infected cells at faster rate at 20 uM measured for 24 to 96 hrs by Hoechst 33342 staining based fluorescence imaging assay; format: functional, organism-based
Trypanosoma cruzi [11] = test: Antitrypanosomal activity against Trypanosoma cruzi Tulahuen C4 infected in mouse 3T3 cells by Hoechst/HCS CellMask green dye based assay; format: functional, organism-based; conditions: Tulahuen C4, NIH3T3
[12] = Selectivity index, ratio of cytotoxicity against mouse 3T3 cells to IC50 for antitrypanosomal activity against Trypanosoma cruzi Tulahuen C4 infected in mouse 3T3 cells; format: toxicity, cell-based; conditions: read-out: Selectivity Index
[13] = Kinetic solubility of compound at pH 2 to 6.5 by nephelometry; format: physicochemical; conditions: buffer, read-out: Kinetic_solubility

| Structure (SMILES) | pIC50 (Trypanosoma cruzi [4]) | pIC50 [5] | selectivity ratio [1] | selectivity ratio at 69 h [8] | also measured |
| --- | --- | --- | --- | --- | --- |
| CC(C)(C)C(=O)NCCc1csc(-c2cccc(F)c2)n1 | 5.64 | – | 27 | – | selectivity ratio [2]: > 96; pIC50 [3]: 6.10 |
| O=C(CCn1ccc(-c2ccccc2)n1)Nc1ccccc1 | – | – | – | – | IC50 [5]: Not Active |
| O=C(NCCn1ccc(-c2ccccc2F)n1)N1CCCCC1 | – | 7.22 | – | 185 | Activity (Plasmodium falciparum): Active; Activity (Leishmania donovani): Active; Activity [6]: Active; Activity (Trypanosoma cruzi [7]): Active |
| O=C(NCCn1ccc(-c2ccc(F)cc2)n1)N1CCCC1 | 6.49 | 7.12 | 158 | 1060 | – |
| N#Cc1ccccc1-c1ccn(CCNC(=O)N2CCCCC2)n1 | 4.89 | 5.33 | 4 | 18 | – |
| O=C(NCCn1ccc(-c2ccc(F)cc2)n1)N1CC[C@@H](F)C1 | 6.60 | 7.07 | 200 | 922 | – |
| O=C(NCCn1ccc(-c2ccc(F)cc2)n1)N1CC[C@H](F)C1 | 6.89 | 7.49 | 398 | 2450 | Activity (Plasmodium falciparum): Active; Activity (Leishmania donovani): Active; Activity [6]: Active; Activity (Trypanosoma cruzi [7]): Active |
| O=C(NCCn1ccc(-c2ccc(F)cc2)n1)N1CCCCC1 | – | 7.22 | – | 161 | Activity (Plasmodium falciparum): Active; Activity (Leishmania donovani): Active; Activity [6]: Active; Activity (Trypanosoma cruzi [7]): Active; Stability [9]: Stable |
| O=C(NCCn1ccc(-c2cccc(F)c2)n1)N1CCCCC1 | – | 7.30 | – | 197 | Activity (Plasmodium falciparum): Active; Activity (Leishmania donovani): Active; Activity [6]: Active; Activity (Trypanosoma cruzi [7]): Active |
| N#Cc1cccc(-c2ccn(CCNC(=O)N3CCCCC3)n2)c1 | 6.40 | 6.46 | 126 | 236 | – |
| COc1ccc(-c2ccn(CCNC(=O)N3CCCCC3)n2)cc1 | 4.60 | 5.15 | 2 | 12 | – |
| Cc1ccc(-c2ccn(CCNC(=O)N3CCCCC3)n2)cc1 | 5.00 | 5.28 | 5 | 16 | – |
| Cc1ccccc1-c1ccn(CCNC(=O)N2CCCCC2)n1 | 6.49 | 6.46 | 158 | 240 | – |
| O=C(Cn1ccnc1[N+](=O)[O-])NCc1ccccc1 | – | – | – | – | Activity (Trypanosoma cruzi [10]): Active |
| O=C(NCCn1ccc(-c2cccc(Cl)c2)n1)N1CCCCC1 | 6.89 | 6.89 | 398 | 327 | – |
| O=C(NCCn1ccc(-c2ccc(F)c(F)c2)n1)N1CC[C@@H](F)C1 | 7.00 | 7.80 | 501 | 4840 | Activity (Plasmodium falciparum): Active; Activity (Leishmania donovani): Active; Activity [6]: Active; Activity (Trypanosoma cruzi [7]): Active |
| O=C(NCCn1ccc(-c2ccc(F)c(F)c2)n1)N1CCCCC1 | – | 7.57 | – | 2910 | pIC50 (Trypanosoma cruzi [11]): 6.92; selectivity ratio [12]: 616 |
| Cc1cccc(-c2ccn(CCNC(=O)N3CCCCC3)n2)c1 | 6.49 | 6.44 | 158 | 232 | – |
| O=C(NCCn1ccc(-c2ccc(F)c(F)c2)n1)N1CCCC1 | 7.00 | 7.66 | 501 | 3630 | Activity (Plasmodium falciparum): Active; Activity (Leishmania donovani): Active; Activity [6]: Active; Activity (Trypanosoma cruzi [7]): Active; solubility kinetic [13]: 12.5 to 25 µg/mL (≈ 39 to 78 µM); Stability [9]: Stable |
| O=C(NCCn1ccc(-c2ccc(Cl)cc2)n1)N1CCCCC1 | 6.00 | 5.92 | 50 | 35 | – |
| c1ccc(CNCCn2ccc(-c3ccccc3)n2)cc1 | – | – | – | – | IC50 [5]: Not Active |
| O=C(NCCn1ccc(-c2ccc(F)cc2F)n1)N1CCCCC1 | – | 7.35 | – | 1880 | – |
| N#Cc1ccc(-c2ccn(CCNC(=O)N3CCCCC3)n2)cc1 | 4.40 | – | 1 | – | – |
| O=C(NCCn1ccc(-c2ccccc2Cl)n1)N1CCCCC1 | 6.89 | 6.92 | 398 | 361 | – |

Continued, in another order:

| pIC50 (Trypanosoma cruzi [4]) | pIC50 [5] | Structure (SMILES) | selectivity ratio [1] | selectivity ratio at 69 h [8] | also measured |
| --- | --- | --- | --- | --- | --- |
| – | 6.19 | O=C(NCCn1ccc(-c2ccccc2)n1)N1CCCC1 | – | 128 | – |
| – | 5.59 | COc1ccccc1-c1ccn(CCNC(=O)N2CCCCC2)n1 | – | 32 | – |
| 5.49 | 5.96 | O=C(NCCn1ccc(-c2ccccc2)n1)C1CCCC1 | 16 | 39 | – |
| 6.20 | 6.41 | O=C(NCCn1ccc(-c2ccccc2)n1)N1CCCCCC1 | 79 | 215 | – |
| 4.30 | – | O=S(=O)(NCCn1ccc(-c2ccccc2)n1)c1ccccc1 | 1 | – | IC50 [5]: Not Active |
| 4.60 | 5.18 | O=C(NCCn1ccc(-c2ccccc2)n1)N1CCOCC1 | 2 | 13 | – |
| 4.30 | 6.21 | O=C(NCCn1ccc(-c2ccccc2)n1)c1ccccc1 | 1 | 102 | – |
| 6.60 | 7.21 | O=C(NCCn1ccc(-c2ccccc2)n1)N1CC[C@H](F)C1 | 200 | 1300 | – |
| 6.00 | 6.19 | CC(Cn1ccc(-c2ccccc2)n1)NC(=O)N1CCCCC1 (stereo not given) | 50 | 131 | – |
| 6.70 | 6.64 | CC(CNC(=O)N1CCCCC1)n1ccc(-c2ccccc2)n1 (stereo not given) | 251 | 358 | – |
| – | 6.00 | CC(C)OC(=O)NCCn1ccc(-c2ccccc2)n1 | – | 82 | – |
| 6.10 | 6.97 | O=C(NCCn1ccc(-c2ccccc2)n1)N1CC[C@@H](F)C1 | 63 | 732 | – |
| 5.40 | 5.92 | COc1cccc(-c2ccn(CCNC(=O)N3CCCCC3)n2)c1 | 13 | 67 | – |
| 5.49 | 5.70 | CCN(CC)C(=O)NCCn1ccc(-c2ccccc2)n1 | 16 | 42 | – |
| – | 5.12 | CC(C)NC(=O)NCCn1ccc(-c2ccccc2)n1 | – | 11 | – |

— ChEMBL document CHEMBL4342478, “Discovery of Potent N-Ethylurea Pyrazole Derivatives as Dual Inhibitors of Trypanosoma brucei and Trypanosoma cruzi” (ACS Med Chem Lett, 2020)
